Results taken from ChEMBL document CHEMBL4765263, “Design, synthesis, biological evaluation of 6-(2-amino-1H-benzo[d]imidazole-6-yl)quinazolin-4(3H)-one derivatives as novel anticancer agents with Aurora kinase inhibition” (Eur J Med Chem, 2020).

Assays:
[1] = system: PC-3; assay: Cytotoxicity against human PC-3 cells assessed as reduction in cell viability incubated for 72 hrs by MTT assay; type: functional, cell-based; settings: PC-3, 72 h
Outline: (§1)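 MTT viability assay. Cells kept in DMEM with 10% FBS at 37 °C and 5% CO2. Seeded at 5×10^3 cells per well and exposed to a range of compound concentrations from 20 mM DMSO stocks. IC50 is the mean of triplicate measurements.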

[2] = system: MDA-MB-231; assay: Cytotoxicity against human MDA-MB-231 cells assessed as reduction in cell viability incubated for 72 hrs by MTT assay; type: functional, cell-based; settings: MDA-MB-231, 72 h; outline: as §1
[3] = system: SH-SY5Y; assay: Cytotoxicity against human SH-SY5Y cells assessed as reduction in cell viability incubated for 72 hrs by MTT assay; type: functional, cell-based; outline: as §1
[4] = target: T1, Aurora kinase A (Homo sapiens, UniProt O14965); assay: Inhibition of Aurora A (unknown origin) incubated for 1 hrs by HTRF assay
T1 sequence (O14965 whole entry): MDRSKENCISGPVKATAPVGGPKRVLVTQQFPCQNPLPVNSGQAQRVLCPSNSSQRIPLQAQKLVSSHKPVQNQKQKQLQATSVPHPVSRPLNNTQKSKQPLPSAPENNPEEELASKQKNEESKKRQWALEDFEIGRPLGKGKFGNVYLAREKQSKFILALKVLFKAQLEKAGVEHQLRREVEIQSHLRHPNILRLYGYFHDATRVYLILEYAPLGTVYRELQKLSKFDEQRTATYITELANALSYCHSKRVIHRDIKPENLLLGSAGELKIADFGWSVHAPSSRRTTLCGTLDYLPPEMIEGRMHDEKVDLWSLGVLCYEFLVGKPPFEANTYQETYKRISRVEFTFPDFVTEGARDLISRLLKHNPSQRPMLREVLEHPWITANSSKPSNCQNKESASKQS

[5] = target: Aurora kinase B (Homo sapiens, UniProt Q96GD4); assay: Inhibition of Aurora B (unknown origin) incubated for 1 hrs by HTRF assay
Sequence of Aurora kinase B (Q96GD4 whole entry): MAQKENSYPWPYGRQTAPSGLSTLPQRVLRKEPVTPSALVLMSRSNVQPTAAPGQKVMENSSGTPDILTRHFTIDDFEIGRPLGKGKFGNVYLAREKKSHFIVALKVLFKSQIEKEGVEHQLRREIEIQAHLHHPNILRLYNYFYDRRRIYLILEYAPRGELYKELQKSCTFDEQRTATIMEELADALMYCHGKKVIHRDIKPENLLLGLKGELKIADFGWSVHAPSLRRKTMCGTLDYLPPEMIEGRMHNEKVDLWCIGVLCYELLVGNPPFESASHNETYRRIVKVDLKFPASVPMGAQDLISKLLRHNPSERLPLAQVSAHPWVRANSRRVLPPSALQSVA

[6] = Solubility of compound in water; type: physicochemical; settings: buffer

IC50 [4] [µM] | IC50 [5] [µM] | solubility [6] | Compound | IC50 [1] [µM] | IC50 [2] [µM] | IC50 [3] [µM]
 |  |  | O=C(Nc1nc2ccc(-c3ccc4ncn(CCN5CCOCC5)c(=O)c4c3)cc2[nH]1)c1ccccc1 | > 20 | > 20 | > 20
 |  |  | CCC(=O)Nc1nc2ccc(-c3ccc4ncn(C)c(=O)c4c3)cc2[nH]1 | > 20 | 13.5 | 18.1
 |  |  | CCCCC(=O)Nc1nc2ccc(-c3ccc4ncn(CCN5CCOCC5)c(=O)c4c3)cc2[nH]1 | 6.54 | 3.85 | 4.19
 |  |  | O=C(Nc1nc2ccc(-c3ccc4ncn(CCN5CCOCC5)c(=O)c4c3)cc2[nH]1)N1CCOCC1 | > 20 | > 20 | > 20
 |  |  | Cc1cc(Nc2cc(N3CCN(C)CC3)nc(/C=C/c3ccccc3)n2)n[nH]1 [ENMD-2076] | 0.67 | 0.48 | 
 |  |  | O=C(Nc1nc2ccc(-c3ccc4ncn(CCN5CCOCC5)c(=O)c4c3)cc2[nH]1)C1CCCCC1 | 16.5 | 10.2 | 14.2
 |  |  | CCC(=O)Nc1nc2ccc(-c3ccc4ncn(CCN5CCCCC5)c(=O)c4c3)cc2[nH]1 | 6.57 | 1.23 | 4.02
0.0271 | 0.33 | Insoluble | CCC(=O)Nc1nc2ccc(-c3ccc4ncn(CCc5c[nH]c6ccccc56)c(=O)c4c3)cc2[nH]1 | 1.67 | 0.55 | 1.23
 |  |  | CCC(=O)Nc1nc2ccc(-c3ccc4nc(CN5CCOCC5)n(C)c(=O)c4c3)cc2[nH]1 | 1.65 | 0.94 | 1.08
 |  | Soluble | COC(=O)Nc1nc2ccc(-c3ccc4ncn(CCN5CCOCC5)c(=O)c4c3)cc2[nH]1 | > 20 | > 20 | > 20
